Columns and labels:
Type in all cases: functional
[1] = system: Plasmodium berghei; assay: Antimalarial survival activity in Plasmodium berghei infected NMRI mice (Mus musculus) at 30 mg/kg peroral dose (3x daily); settings: route oral
How it was run: (§1)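 P. berghei GFP ANKA, 2 × 10⁷ parasitized erythrocytes given intravenously to NMRI mice on day 0. Compound in 70/30 Tween 80/ethanol, diluted 10× with water, given orally at 10 mL/kg at 24, 48 and 72 h postinfection; n = 3 per group. Read-out is average survival in days after infection, with individual survival also given. Cure means no blood parasites by flow cytometry on day 30.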

[2] = system: Plasmodium berghei; assay: Antimalarial activity as survival time in Plasmodium berghei-infected NMRI mice (Mus musculus) at 10 mg/kg peroral dose three times daily; settings: route oral; how it was run: as §1
[3] = system: Plasmodium berghei; assay: Reduced parasitemia in Plasmodium berghei infected NMRI mice (Mus musculus); design: concentration or dose not given beside the values
How it was run: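 P. berghei GFP ANKA infection (2 × 10⁷ parasitized erythrocytes i.v., day 0) in NMRI mice, n = 3 per group. One oral dose of 1 × 30 mg/kg at 24 h postinfection, in Tween 80/ethanol 70/30 diluted 10× with water. Blood parasitemia on day 3 postinfection by flow cytometry, given as % suppression against untreated infected mice.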

[4] = system: Plasmodium berghei; assay: Antimalarial survival activity in Plasmodium berghei infected NMRI mice (Mus musculus) at 30 mg/kg peroral dose; settings: route oral
How it was run: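 NMRI mice were infected intravenously on day 0 with 2 × 10⁷ P. berghei GFP ANKA parasitized erythrocytes. One oral dose of 30 mg/kg was given 24 h postinfection in 70/30 Tween 80/ethanol diluted 10× with water, at 10 mL/kg; n = 3 per group. Read-out is average survival in days after infection.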

| Structure (SMILES) | Survival [1] | Survival [2] | Activity [3] | Survival [4] |
| --- | --- | --- | --- | --- |
| CCOC(=O)N1CCC2(CC1)OCC(C[C@H]1O[C@@H]3O[C@]4(C)CC[C@H]5[C@H](C)CC[C@@H]([C@H]1C)[C@@]35OO4)(C[C@H]1O[C@@H]3O[C@]4(C)CC[C@H]5[C@H](C)CC[C@@H]([C@H]1C)[C@@]35OO4)O2 (stereo partly specified) | >=30 day | 14 days | 99.6% | 8.7 days |
| C[C@H]1[C@@H](CC(C[C@H]2O[C@@H]3O[C@]4(C)CC[C@H]5[C@H](C)CC[C@@H]([C@H]2C)[C@@]35OO4)c2nnc(-c3ccc(F)cc3)o2)O[C@@H]2O[C@]3(C)CC[C@H]4[C@H](C)CC[C@@H]1[C@@]24OO3 (stereo partly specified) |  |  | 98.8% | 10 days |
| Cc1noc(C(C[C@H]2O[C@@H]3O[C@]4(C)CC[C@H]5[C@H](C)CC[C@@H]([C@H]2C)[C@@]35OO4)C[C@H]2O[C@@H]3O[C@]4(C)CC[C@H]5[C@H](C)CC[C@@H]([C@H]2C)[C@@]35OO4)n1 (stereo partly specified) |  |  | 98.9% | 13.7 days |
| CCOP(=S)(OCC)OCC(C[C@H]1O[C@@H]2O[C@]3(C)CC[C@H]4[C@H](C)CC[C@@H]([C@H]1C)[C@@]24OO3)C[C@H]1O[C@@H]2O[C@]3(C)CC[C@H]4[C@H](C)CC[C@@H]([C@H]1C)[C@@]24OO3 (stereo partly specified) | 24.7 days | 7.7 days |  |  |
| C[C@H]1[C@@H](CC(O)(COCc2ccncc2)C[C@H]2O[C@@H]3O[C@]4(C)CC[C@H]5[C@H](C)CC[C@@H]([C@H]2C)[C@@]35OO4)O[C@@H]2O[C@]3(C)CC[C@H]4[C@H](C)CC[C@@H]1[C@@]24OO3 (stereo partly specified) | >=30 day | 14.7 days | 99.2% | 10 days |
| C[C@H]1[C@@H](CC2(C[C@H]3O[C@@H]4O[C@]5(C)CC[C@H]6[C@H](C)CC[C@@H]([C@H]3C)[C@@]46OO5)COCO2)O[C@@H]2O[C@]3(C)CC[C@H]4[C@H](C)CC[C@@H]1[C@@]24OO3 (stereo partly specified) | >=30 day | 11 days |  |  |
| C[C@H]1[C@@H](CC2(C[C@H]3O[C@@H]4O[C@]5(C)CC[C@H]6[C@H](C)CC[C@@H]([C@H]3C)[C@@]46OO5)COC3(CCN(C(=O)c4ccccc4)CC3)O2)O[C@@H]2O[C@]3(C)CC[C@H]4[C@H](C)CC[C@@H]1[C@@]24OO3 (stereo partly specified) |  | 15.7 days | 99% | 10 days |
| C[C@H]1[C@@H](CC(C[C@H]2O[C@@H]3O[C@]4(C)CC[C@H]5[C@H](C)CC[C@@H]([C@H]2C)[C@@]35OO4)C(=O)NCC2CCCCC2)O[C@@H]2O[C@]3(C)CC[C@H]4[C@H](C)CC[C@@H]1[C@@]24OO3 (stereo partly specified) | >=30 day | 7 days |  |  |
| C[C@H]1[C@@H](CC(C[C@H]2O[C@@H]3O[C@]4(C)CC[C@H]5[C@H](C)CC[C@@H]([C@H]2C)[C@@]35OO4)C(=O)N[C@@H](C)c2ccc(F)cc2)O[C@@H]2O[C@]3(C)CC[C@H]4[C@H](C)CC[C@@H]1[C@@]24OO3 (stereo partly specified) |  |  | 98.9% | 12.7 days |
| Cc1ccc(COCC(C[C@H]2O[C@@H]3O[C@]4(C)CC[C@H]5[C@H](C)CC[C@@H]([C@H]2C)[C@@]35OO4)C[C@H]2O[C@@H]3O[C@]4(C)CC[C@H]5[C@H](C)CC[C@@H]([C@H]2C)[C@@]35OO4)cc1 (stereo partly specified) | >=30 day | 8 days |  |  |
| C[C@H]1[C@@H](CC(O)(COC(=O)c2ccccc2)C[C@H]2O[C@@H]3O[C@]4(C)CC[C@H]5[C@H](C)CC[C@@H]([C@H]2C)[C@@]35OO4)O[C@@H]2O[C@]3(C)CC[C@H]4[C@H](C)CC[C@@H]1[C@@]24OO3 (stereo partly specified) | 20.7 days | 6 days |  |  |
| C[C@@H]1CC[C@H]2[C@@H](C)C(OC(=O)CCC(=O)[O-])O[C@@H]3O[C@]4(C)CC[C@@H]1[C@]32OO4.[Na+] (stereo partly specified) | 7.2 days |  | 92% | 7.6 days |
| C[C@H]1[C@@H](CC2(C[C@H]3O[C@@H]4O[C@]5(C)CC[C@H]6[C@H](C)CC[C@@H]([C@H]3C)[C@@]46OO5)COC3(CCC3)O2)O[C@@H]2O[C@]3(C)CC[C@H]4[C@H](C)CC[C@@H]1[C@@]24OO3 (stereo partly specified) | >=30 day | 7 days |  |  |
| CCN(CC)C(=O)OCC(C[C@H]1O[C@@H]2O[C@]3(C)CC[C@H]4[C@H](C)CC[C@@H]([C@H]1C)[C@@]24OO3)C[C@H]1O[C@@H]2O[C@]3(C)CC[C@H]4[C@H](C)CC[C@@H]([C@H]1C)[C@@]24OO3 (stereo partly specified) | >=30 day | 14 days | 99.3% | 11.7 days |
| C[C@H]1[C@@H](CC2(C[C@H]3O[C@@H]4O[C@]5(C)CC[C@H]6[C@H](C)CC[C@@H]([C@H]3C)[C@@]46OO5)COC3(CCS(=O)(=O)CC3)O2)O[C@@H]2O[C@]3(C)CC[C@H]4[C@H](C)CC[C@@H]1[C@@]24OO3 | >=30 day | 8.3 days |  |  |
| Cc1ccc(CNC(=O)C(C[C@H]2O[C@@H]3O[C@]4(C)CC[C@H]5[C@H](C)CC[C@@H]([C@H]2C)[C@@]35OO4)C[C@H]2O[C@@H]3O[C@]4(C)CC[C@H]5[C@H](C)CC[C@@H]([C@H]2C)[C@@]35OO4)cc1 (stereo partly specified) |  |  | 99% | 10.3 days |
| CNC(=O)N1CCC2(CC1)OCC(C[C@H]1O[C@@H]3O[C@]4(C)CC[C@H]5[C@H](C)CC[C@@H]([C@H]1C)[C@@]35OO4)(C[C@H]1O[C@@H]3O[C@]4(C)CC[C@H]5[C@H](C)CC[C@@H]([C@H]1C)[C@@]35OO4)O2 (stereo partly specified) | >=30 day | 13.3 days |  |  |
| C[C@H]1[C@@H](CC(C[C@H]2O[C@@H]3O[C@]4(C)CC[C@H]5[C@H](C)CC[C@@H]([C@H]2C)[C@@]35OO4)C(=O)NCc2ccncc2)O[C@@H]2O[C@]3(C)CC[C@H]4[C@H](C)CC[C@@H]1[C@@]24OO3 (stereo partly specified) | 11.3 days | 7 days |  |  |
| COC(=O)c1ccc(CNC(=O)C(C[C@H]2O[C@@H]3O[C@]4(C)CC[C@H]5[C@H](C)CC[C@@H]([C@H]2C)[C@@]35OO4)C[C@H]2O[C@@H]3O[C@]4(C)CC[C@H]5[C@H](C)CC[C@@H]([C@H]2C)[C@@]35OO4)cc1 (stereo partly specified) |  | 10 days |  |  |
| C[C@H]1[C@@H](CC(O)(COCC#CCOCc2ccc(F)cc2)C[C@H]2O[C@@H]3O[C@]4(C)CC[C@H]5[C@H](C)CC[C@@H]([C@H]2C)[C@@]35OO4)O[C@@H]2O[C@]3(C)CC[C@H]4[C@H](C)CC[C@@H]1[C@@]24OO3 (stereo partly specified) |  |  | 88% | 6.3 days |
| C[C@H]1[C@@H](CC2(C[C@H]3O[C@@H]4O[C@]5(C)CC[C@H]6[C@H](C)CC[C@@H]([C@H]3C)[C@@]46OO5)COC3(CCC(=O)CC3)O2)O[C@@H]2O[C@]3(C)CC[C@H]4[C@H](C)CC[C@@H]1[C@@]24OO3 (stereo partly specified) | >=30 day | 16.3 days | 99.6% | 8.3 days |
| C[C@H]1[C@@H](CC(C[C@H]2O[C@@H]3O[C@]4(C)CC[C@H]5[C@H](C)CC[C@@H]([C@H]2C)[C@@]35OO4)C(=O)NCC(C)(C)C)O[C@@H]2O[C@]3(C)CC[C@H]4[C@H](C)CC[C@@H]1[C@@]24OO3 (stereo partly specified) | 27.7 days | 6 days |  |  |
| C[C@H]1[C@@H](CC2(C[C@H]3O[C@@H]4O[C@]5(C)CC[C@H]6[C@H](C)CC[C@@H]([C@H]3C)[C@@]46OO5)COC3(CCOCC3)O2)O[C@@H]2O[C@]3(C)CC[C@H]4[C@H](C)CC[C@@H]1[C@@]24OO3 (stereo partly specified) | >=30 day | 15.7 days | 99.5% | 9 days |
| C[C@H]1[C@@H](CC(C[C@H]2O[C@@H]3O[C@]4(C)CC[C@H]5[C@H](C)CC[C@@H]([C@H]2C)[C@@]35OO4)=NNC(=O)c2ccncc2)O[C@@H]2O[C@]3(C)CC[C@H]4[C@H](C)CC[C@@H]1[C@@]24OO3 | >=30 day | 17.7 days | 99.4% | 10 days |

Source: ChEMBL document CHEMBL1141568, “Malaria-infected mice are cured by oral administration of new artemisinin derivatives” (2008)
